Reference: ChEMBL document CHEMBL1955761, “Privileged scaffolds or promiscuous binders: a comparative study on rhodanines and related heterocycles in medicinal chemistry” (J Med Chem, 2012)
Activity calls are given as the source filed them.

Tests used:
Prothrombin (Bos taurus) = Prothrombin (Bos taurus) (UniProt P00735); assay: Inhibition of bovine plasma thrombin using Boc-Val-Pro-Arg-AMC as substrate at 25 uM preincubated for 15 mins measured after 10 mins by fluorimetric assay
In short: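 Purchased bovine plasma thrombin at 10 nM final, preincubated 15 min with 25 μM inhibitor; reaction started with 50 μM substrate. Buffer 50 mM Tris-HCl pH 7.5, 150 mM NaCl, 0.05% Tween 20. Triplicate, averaged.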

Escherichia coli [1] = assay: Inhibition of Escherichia coli MurA using PEP as substrate assessed as inorganic phosphate release at 25 uM preincubated for 10 mins measured after 60 mins […]
Escherichia coli [2] = assay: Inhibition of Escherichia coli MetAP at 10 uM after 15 mins by fluorescence analysis
Dengue virus = assay: Inhibition of Dengue virus NS2B-NS3 protease using Abz-NleKRRS-3-(NO2)Y as substrate at 50 uM preincubated for 15 mins measured every sec for 15 mins by fluorimetric analysis

inhibition (Prothrombin (Bos taurus)) | inhibition (Escherichia coli [1]) | inhibition (Escherichia coli [2]) | inhibition (Dengue virus) | Structure (SMILES)
14% | inactive | inactive | 26% | O=C1NC(=O)/C(=C/c2ccc(O)cc2)N1
inactive | inactive | inactive | 26% | O=C1NC(=O)/C(=C/c2ccc([N+](=O)[O-])cc2)N1
15% | 57% | 11% | 42% | O=C1NC(=S)N/C1=C\c1cc(Br)cs1
29% | 22% | inactive | 42% | O=C1NC(=S)N/C1=C\c1ccc(Cl)s1
14% | inactive | 15% | 31% | Cc1ccc(/C=C2\NC(=S)NC2=O)cc1
inactive | inactive | inactive | 18% | COc1ccc(/C=C2\NC(=O)NC2=O)cc1OC
inactive | inactive | inactive | inactive | O=C1NC(=O)/C(=C/c2sccc2Cl)N1
16% | inactive | inactive | 29% | CN(C)c1ccc(/C=C2\NC(=O)NC2=O)cc1
15% | inactive | inactive | 36% | O=C1NC(=O)/C(=C/c2c[nH]c3ccccc23)N1
28% | 43% | inactive | 47% | O=C1NC(=S)S/C1=C\c1sccc1Cl
23% | 46% | 86% | 36% | O=C1NC(=S)N/C1=C\c1ccc(O)c(O)c1

Further lines, the compound ahead of its results:

Structure (SMILES) | inhibition (Prothrombin (Bos taurus)) | inhibition (Escherichia coli [1]) | inhibition (Escherichia coli [2]) | inhibition (Dengue virus)
COc1cccc(/C=C2\SC(=S)NC2=O)c1 | 11% | 10% | inactive | 33%
COc1ccc(/C=C2\SC(=S)NC2=O)cc1 | 16% | inactive | inactive | 42%
COc1cc(/C=C2\SC(=S)NC2=O)ccc1O | 32% | 66% | 12% | 42%
C/C(=C1/NC(=S)NC1=O)c1ccc2ccccc2c1 | 10% | inactive | 15% | 33%
COc1cc(/C=C2\SC(=O)NC2=O)ccc1O | 27% | 100% | inactive | 19%
O=C1NC(=S)N/C1=C\c1c[nH]c2ccccc12 | 22% | 77% | inactive | 55%
O=C1NC(=S)SC1Cc1ccccc1 (stereo unspecified) | inactive | 11% | inactive | inactive
O=C1NC(=O)/C(=C/C2CCCCC2)S1 | inactive | inactive | inactive | 25%
O=C1NC(=S)S/C1=C\C1CCCCC1 | 29% | 13% | 40% | 22%
O=C1NC(=S)S/C1=C\c1cccc(O)c1 | 15% | 58% | 12% | 29%
CC(=O)N1C(=S)NC(=O)[C@@H]1Cc1ccc(O)cc1 | inactive | inactive | inactive | inactive
COc1ccccc1/C=C1\NC(=S)NC1=O | 15% | 10% | 18% | 28%
COc1ccc(/C=C2\SC(=O)NC2=O)cc1OC | 23% | inactive | 13% | 16%
O=C1NC(=S)N/C1=C\c1ccc([N+](=O)[O-])cc1 | 19% | 15% | 13% | 35%
CC(=O)N1C(=S)NC(=O)[C@@H]1Cc1ccccc1 | inactive | 19% | 12% | inactive
CC(=O)N1C(=S)NC(=O)[C@H]1Cc1ccccc1 | inactive | 15% | inactive | inactive
O=C1CNC(=S)N1 | inactive | inactive | inactive | inactive
O=C1NC(=S)NC1Cc1ccc(O)c(O)c1 (stereo unspecified) | inactive | 63% | 73% | 15%
